Data published in article PMC5508980 (Molecular nutrition & food research, 2017).

Experiments:
Class IIb HDAC = experiment: HDAC activity assay, class IIb substrate, bovine heart tissue lysate; assay type: biochemical; conditions: 2 hours treatment
Summary of the method: (§1)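 Bovine heart lysate prepared in PBS pH 7.4 with 0.5% Triton X-100, 300 mM NaCl and protease/phosphatase inhibitors, then clarified; 30 µg protein/well in PBS. Test compound at semi-log increasing concentrations for 2 h, then class-specific AMC-acyl-lysine substrate (1 mM DMSO stock) for 2 h at 37 °C.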

recombinant HDAC7 = target: T1, recombinant HDAC7 (Homo sapiens, UniProt Q8WUI4); experiment: Recombinant HDAC activity assay; assay type: biochemical; conditions: recombinant protein incubated with 50 µM compound, 2 hrs
T1 sequence (Q8WUI4 1-952): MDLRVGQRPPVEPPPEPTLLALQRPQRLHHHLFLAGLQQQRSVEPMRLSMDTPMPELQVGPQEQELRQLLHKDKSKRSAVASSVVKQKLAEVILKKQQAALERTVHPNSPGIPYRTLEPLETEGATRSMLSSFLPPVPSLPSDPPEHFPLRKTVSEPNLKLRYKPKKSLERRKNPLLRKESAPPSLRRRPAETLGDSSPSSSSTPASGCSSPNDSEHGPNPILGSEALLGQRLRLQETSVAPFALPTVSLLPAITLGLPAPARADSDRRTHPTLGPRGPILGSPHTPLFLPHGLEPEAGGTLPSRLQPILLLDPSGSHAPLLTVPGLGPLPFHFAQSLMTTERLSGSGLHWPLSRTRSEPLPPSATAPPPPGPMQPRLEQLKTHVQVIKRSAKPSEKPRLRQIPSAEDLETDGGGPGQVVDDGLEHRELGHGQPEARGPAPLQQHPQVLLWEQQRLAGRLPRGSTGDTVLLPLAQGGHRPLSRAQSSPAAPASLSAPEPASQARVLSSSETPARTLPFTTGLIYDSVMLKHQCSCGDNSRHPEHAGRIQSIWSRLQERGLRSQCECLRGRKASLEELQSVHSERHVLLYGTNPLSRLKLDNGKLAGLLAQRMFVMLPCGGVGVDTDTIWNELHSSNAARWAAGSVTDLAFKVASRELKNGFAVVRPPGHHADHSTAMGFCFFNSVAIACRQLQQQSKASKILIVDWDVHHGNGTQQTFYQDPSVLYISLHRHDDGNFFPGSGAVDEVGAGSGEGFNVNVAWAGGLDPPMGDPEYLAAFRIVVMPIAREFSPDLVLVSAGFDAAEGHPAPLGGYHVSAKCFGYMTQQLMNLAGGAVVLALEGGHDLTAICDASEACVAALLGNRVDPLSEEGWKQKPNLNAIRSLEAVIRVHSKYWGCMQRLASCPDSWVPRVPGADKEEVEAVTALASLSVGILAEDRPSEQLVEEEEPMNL

recombinant HDAC6 = target: T2, recombinant HDAC6 (Homo sapiens, UniProt Q9UBN7); experiment: Recombinant HDAC activity assay; assay type: biochemical; conditions: 2 h, read-out: % HDAC activity, Class IIb HDACs, 6
T2 sequence (Q9UBN7 1-1215): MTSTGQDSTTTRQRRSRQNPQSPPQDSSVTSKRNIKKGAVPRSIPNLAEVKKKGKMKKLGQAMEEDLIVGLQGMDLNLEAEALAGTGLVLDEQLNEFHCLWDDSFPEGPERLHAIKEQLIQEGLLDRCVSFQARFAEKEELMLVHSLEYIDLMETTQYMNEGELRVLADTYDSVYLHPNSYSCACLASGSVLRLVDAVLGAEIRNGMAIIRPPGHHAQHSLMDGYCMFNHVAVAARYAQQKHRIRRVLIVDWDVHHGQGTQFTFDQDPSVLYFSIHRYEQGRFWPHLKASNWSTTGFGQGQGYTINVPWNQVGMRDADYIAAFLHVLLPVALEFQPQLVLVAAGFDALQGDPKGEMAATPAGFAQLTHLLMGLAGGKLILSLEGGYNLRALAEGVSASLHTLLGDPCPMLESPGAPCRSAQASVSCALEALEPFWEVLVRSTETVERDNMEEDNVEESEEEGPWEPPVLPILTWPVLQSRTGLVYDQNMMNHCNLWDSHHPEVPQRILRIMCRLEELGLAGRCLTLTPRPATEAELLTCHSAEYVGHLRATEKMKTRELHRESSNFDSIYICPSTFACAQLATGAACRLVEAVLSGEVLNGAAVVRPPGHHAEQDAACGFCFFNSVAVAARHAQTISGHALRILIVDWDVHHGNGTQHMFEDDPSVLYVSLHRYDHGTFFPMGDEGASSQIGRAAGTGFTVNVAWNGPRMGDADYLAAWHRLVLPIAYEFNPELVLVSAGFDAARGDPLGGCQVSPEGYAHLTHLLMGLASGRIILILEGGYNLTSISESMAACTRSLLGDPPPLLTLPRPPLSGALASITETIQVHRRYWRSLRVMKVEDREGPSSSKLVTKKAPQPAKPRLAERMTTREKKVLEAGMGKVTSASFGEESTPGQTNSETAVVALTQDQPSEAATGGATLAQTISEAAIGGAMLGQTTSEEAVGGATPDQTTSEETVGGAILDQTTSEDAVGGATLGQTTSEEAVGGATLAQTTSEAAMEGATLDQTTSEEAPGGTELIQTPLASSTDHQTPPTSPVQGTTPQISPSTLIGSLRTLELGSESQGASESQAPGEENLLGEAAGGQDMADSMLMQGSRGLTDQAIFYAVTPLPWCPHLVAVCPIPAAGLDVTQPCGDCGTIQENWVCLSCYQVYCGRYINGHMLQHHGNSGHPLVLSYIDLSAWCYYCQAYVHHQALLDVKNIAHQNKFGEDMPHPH

Class I HDAC = experiment: HDAC activity assay, class I substrate, bovine heart tissue lysate; assay type: biochemical; conditions: 2 hours treatment
Summary of the method: as §1

recombinant HDAC1 = recombinant HDAC1 (Homo sapiens, UniProt Q13547); experiment: Recombinant HDAC activity assay; assay type: biochemical
recombinant HDAC2 = recombinant HDAC2 (Homo sapiens, UniProt Q92769); experiment: Recombinant HDAC activity assay; assay type: biochemical; conditions: recombinant protein incubated with 50 µM compound, 2 hrs
recombinant HDAC3 = recombinant HDAC3 (Homo sapiens, UniProt O15379); experiment: Recombinant HDAC activity assay; assay type: biochemical
recombinant HDAC8 = target: T3, recombinant HDAC8 (Homo sapiens, UniProt Q9BY41); experiment: Recombinant HDAC activity assay; assay type: biochemical
T3 sequence (Q9BY41 1-377): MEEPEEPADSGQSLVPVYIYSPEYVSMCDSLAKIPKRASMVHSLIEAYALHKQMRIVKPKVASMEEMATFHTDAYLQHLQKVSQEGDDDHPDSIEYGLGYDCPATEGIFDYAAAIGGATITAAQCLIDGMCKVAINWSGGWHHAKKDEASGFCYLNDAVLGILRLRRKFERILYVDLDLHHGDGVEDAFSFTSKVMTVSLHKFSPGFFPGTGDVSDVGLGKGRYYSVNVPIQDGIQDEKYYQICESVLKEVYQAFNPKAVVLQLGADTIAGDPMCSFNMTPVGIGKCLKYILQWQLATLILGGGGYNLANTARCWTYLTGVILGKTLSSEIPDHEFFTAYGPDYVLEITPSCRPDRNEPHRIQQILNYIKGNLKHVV

Class IIa HDAC = experiment: HDAC activity assay, class IIa substrate, bovine heart tissue lysate; assay type: biochemical; conditions: 2 hours treatment
Summary of the method: as §1

recombinant HDAC4 = recombinant HDAC4 (Homo sapiens, UniProt P56524); experiment: Recombinant HDAC activity assay; assay type: biochemical; conditions: 2 h, read-out: % HDAC activity, Class IIa HDACs, 4
recombinant HDAC5 = recombinant HDAC5 (Homo sapiens, UniProt Q9UQL6); experiment: Recombinant HDAC activity assay; assay type: biochemical; conditions: 2 h, read-out: % HDAC activity, Class IIa HDACs, 5
recombinant HDAC9 = recombinant HDAC9 (Homo sapiens, UniProt Q9UKV0); experiment: Recombinant HDAC activity assay; assay type: biochemical; conditions: 2 h, read-out: % HDAC activity, Class IIa HDACs, 9
recombinant HDAC10 = target: T4, recombinant HDAC10 (Homo sapiens, UniProt Q969S8); experiment: Recombinant HDAC activity assay; assay type: biochemical; conditions: 2 h, read-out: % HDAC activity, Class IIb HDACs, 10
T4 sequence (Q969S8 1-669): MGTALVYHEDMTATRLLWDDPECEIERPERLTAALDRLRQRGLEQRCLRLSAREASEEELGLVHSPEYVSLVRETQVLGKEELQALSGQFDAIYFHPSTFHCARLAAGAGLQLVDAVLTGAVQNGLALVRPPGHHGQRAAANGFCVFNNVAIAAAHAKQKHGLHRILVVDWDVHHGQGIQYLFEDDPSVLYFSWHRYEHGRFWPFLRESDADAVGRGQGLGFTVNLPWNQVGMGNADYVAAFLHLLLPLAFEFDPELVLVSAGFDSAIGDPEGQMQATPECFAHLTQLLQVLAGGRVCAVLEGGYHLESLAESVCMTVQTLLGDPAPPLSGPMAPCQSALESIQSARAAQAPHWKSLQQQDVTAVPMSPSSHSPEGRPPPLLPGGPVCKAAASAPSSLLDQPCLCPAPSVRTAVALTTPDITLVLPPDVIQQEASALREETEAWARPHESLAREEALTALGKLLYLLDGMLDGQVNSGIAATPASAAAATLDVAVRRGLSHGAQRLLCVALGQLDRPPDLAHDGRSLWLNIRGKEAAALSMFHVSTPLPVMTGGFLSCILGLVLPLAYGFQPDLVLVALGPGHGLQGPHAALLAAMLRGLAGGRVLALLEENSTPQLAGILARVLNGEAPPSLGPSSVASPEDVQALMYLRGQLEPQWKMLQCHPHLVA

[1] = tested on: HDAC activity in bovine cardiac tissue; experiment: Natural product library screen with class-selective HDAC substrates; assay type: biochemical; conditions: 2 hours treatment
Summary of the method: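 The screen covered 131 natural compounds against bovine cardiac tissue lysate at 30 µg protein/well in PBS (pH 7.4 lysis buffer with Triton X-100 and NaCl). Test compound for 2 h, then separate class I, IIa or IIb fluorogenic acyl-lysine-AMC substrates for 2 h at 37 °C. Developer (Triton X-100, 3 µM TSA, 0.75 mg/ml trypsin) for 20 min; fluorescence read at 360/460 nm.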

H9c2 cells = experiment: Acetyl-H3K9/14 immunoblot of whole cell extract; assay type: cell-based, rat; conditions: H9c2 myocytes, 50 µM, 2 hours
Summary of the method: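 H9c2 cells were grown in DMEM with 10% FBS and treated at 90% confluence for 2 h with test compound or DMSO, with TSA as positive control. Washed in ice-cold PBS, lysed in PBS pH 7.4 with 0.5% Triton X-100 and 300 mM NaCl plus inhibitors, sonicated and clarified. SDS-PAGE, nitrocellulose, acetyl-H3K9/14 and total H3 antibodies, chemiluminescence; densitometry; ANOVA with Tukey.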

[2] = recombinant protein incubated with 50 µM compound, 2 hrs

recombinant HDAC1, sequence (Q13547 whole entry): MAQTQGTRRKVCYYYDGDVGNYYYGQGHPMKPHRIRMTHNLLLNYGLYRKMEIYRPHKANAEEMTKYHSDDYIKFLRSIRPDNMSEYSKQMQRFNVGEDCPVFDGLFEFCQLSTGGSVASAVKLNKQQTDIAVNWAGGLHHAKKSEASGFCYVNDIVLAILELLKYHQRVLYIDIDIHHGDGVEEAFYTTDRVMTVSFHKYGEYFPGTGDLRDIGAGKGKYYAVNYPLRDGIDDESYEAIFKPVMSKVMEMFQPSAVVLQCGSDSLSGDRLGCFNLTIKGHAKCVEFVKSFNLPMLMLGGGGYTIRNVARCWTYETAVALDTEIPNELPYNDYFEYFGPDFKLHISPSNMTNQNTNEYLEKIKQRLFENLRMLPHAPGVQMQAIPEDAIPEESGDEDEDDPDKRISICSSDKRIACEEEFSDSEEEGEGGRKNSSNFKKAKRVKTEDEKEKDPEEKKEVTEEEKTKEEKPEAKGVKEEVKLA
recombinant HDAC3, sequence (O15379 whole entry): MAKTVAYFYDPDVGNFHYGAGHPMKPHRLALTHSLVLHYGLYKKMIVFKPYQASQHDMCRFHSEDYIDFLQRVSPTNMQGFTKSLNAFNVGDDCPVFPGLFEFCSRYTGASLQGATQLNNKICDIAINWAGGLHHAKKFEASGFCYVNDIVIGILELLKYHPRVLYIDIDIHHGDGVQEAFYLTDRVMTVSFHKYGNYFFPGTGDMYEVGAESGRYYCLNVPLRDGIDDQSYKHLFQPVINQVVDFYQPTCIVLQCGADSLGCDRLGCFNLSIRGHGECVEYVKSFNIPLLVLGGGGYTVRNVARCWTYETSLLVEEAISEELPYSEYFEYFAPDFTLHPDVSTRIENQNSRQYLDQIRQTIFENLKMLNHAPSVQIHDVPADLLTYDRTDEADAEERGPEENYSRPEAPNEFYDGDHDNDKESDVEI
recombinant HDAC3, sequence (Q9Y618 395-489 partner limits assumed): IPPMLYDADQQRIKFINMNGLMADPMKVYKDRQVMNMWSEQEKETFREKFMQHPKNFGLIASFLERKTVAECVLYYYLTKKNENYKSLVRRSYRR
recombinant HDAC4, sequence (P56524 whole entry): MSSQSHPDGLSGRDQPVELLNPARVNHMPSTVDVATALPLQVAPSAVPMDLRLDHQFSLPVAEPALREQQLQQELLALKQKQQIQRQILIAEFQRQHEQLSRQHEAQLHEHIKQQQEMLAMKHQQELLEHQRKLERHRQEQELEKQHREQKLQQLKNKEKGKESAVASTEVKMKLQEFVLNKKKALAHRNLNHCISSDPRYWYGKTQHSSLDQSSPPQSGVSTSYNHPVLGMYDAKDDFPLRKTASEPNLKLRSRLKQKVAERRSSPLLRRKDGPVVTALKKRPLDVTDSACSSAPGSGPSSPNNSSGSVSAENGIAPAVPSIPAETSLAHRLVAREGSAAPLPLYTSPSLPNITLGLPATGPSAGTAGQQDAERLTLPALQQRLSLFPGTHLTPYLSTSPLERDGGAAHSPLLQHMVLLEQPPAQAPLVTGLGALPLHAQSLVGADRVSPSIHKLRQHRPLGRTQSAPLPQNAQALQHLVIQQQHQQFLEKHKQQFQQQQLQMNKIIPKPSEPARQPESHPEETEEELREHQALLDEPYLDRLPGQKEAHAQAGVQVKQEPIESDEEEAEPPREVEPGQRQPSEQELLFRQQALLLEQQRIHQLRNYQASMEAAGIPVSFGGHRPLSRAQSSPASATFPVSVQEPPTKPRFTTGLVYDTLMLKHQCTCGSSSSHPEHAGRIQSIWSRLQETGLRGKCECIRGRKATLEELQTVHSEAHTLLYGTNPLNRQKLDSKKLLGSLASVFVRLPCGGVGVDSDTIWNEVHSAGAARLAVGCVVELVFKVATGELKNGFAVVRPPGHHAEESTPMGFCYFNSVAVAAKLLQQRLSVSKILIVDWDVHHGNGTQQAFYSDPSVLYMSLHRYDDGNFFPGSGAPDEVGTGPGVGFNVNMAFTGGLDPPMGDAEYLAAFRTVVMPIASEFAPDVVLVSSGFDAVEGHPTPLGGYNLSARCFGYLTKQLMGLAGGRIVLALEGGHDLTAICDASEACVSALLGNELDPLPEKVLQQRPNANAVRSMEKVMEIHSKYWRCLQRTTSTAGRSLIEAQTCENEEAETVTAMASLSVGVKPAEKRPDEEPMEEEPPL
recombinant HDAC2, sequence (Q92769 whole entry): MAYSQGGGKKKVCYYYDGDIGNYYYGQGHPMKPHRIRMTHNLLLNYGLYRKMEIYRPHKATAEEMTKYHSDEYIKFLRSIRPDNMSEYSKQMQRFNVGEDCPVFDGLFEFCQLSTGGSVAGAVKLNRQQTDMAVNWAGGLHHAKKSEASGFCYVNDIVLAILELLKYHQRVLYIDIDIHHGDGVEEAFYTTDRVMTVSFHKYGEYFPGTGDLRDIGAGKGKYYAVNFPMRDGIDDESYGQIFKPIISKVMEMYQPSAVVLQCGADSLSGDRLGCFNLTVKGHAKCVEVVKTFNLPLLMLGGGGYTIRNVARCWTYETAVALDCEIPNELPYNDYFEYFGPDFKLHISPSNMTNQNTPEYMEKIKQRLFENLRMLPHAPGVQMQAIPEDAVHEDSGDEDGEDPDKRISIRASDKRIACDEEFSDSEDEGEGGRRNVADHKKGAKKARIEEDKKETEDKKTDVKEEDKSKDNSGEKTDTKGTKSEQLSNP
recombinant HDAC5, sequence (Q9UQL6 whole entry): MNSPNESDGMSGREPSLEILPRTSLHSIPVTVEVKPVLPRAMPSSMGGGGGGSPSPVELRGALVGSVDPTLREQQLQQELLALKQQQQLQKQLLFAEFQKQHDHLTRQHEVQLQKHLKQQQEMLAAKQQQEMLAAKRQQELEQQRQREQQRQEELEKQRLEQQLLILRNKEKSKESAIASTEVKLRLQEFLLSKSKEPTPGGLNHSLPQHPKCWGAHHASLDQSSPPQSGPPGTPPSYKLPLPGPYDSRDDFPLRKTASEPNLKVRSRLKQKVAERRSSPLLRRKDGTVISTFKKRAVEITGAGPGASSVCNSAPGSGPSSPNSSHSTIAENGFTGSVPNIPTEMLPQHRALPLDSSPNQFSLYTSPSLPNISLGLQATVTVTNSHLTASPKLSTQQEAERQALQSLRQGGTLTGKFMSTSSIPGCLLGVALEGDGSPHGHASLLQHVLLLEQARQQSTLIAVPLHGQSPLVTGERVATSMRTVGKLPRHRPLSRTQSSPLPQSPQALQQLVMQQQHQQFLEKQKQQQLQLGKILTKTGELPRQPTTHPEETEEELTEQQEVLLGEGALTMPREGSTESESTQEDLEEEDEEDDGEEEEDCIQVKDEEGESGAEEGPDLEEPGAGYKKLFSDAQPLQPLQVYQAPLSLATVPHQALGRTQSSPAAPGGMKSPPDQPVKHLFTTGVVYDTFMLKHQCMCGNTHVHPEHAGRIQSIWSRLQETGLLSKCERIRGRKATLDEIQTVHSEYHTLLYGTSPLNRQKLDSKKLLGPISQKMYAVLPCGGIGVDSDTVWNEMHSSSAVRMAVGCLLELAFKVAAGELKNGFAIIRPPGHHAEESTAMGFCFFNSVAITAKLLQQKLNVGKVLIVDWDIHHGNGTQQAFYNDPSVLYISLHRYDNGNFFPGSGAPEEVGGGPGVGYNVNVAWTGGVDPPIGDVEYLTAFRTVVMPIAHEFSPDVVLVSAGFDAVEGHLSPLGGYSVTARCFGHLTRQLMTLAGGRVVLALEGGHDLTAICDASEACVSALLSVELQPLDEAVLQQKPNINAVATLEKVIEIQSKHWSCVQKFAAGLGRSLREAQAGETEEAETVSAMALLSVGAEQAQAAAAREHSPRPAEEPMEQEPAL
recombinant HDAC9, sequence (Q9UKV0 whole entry): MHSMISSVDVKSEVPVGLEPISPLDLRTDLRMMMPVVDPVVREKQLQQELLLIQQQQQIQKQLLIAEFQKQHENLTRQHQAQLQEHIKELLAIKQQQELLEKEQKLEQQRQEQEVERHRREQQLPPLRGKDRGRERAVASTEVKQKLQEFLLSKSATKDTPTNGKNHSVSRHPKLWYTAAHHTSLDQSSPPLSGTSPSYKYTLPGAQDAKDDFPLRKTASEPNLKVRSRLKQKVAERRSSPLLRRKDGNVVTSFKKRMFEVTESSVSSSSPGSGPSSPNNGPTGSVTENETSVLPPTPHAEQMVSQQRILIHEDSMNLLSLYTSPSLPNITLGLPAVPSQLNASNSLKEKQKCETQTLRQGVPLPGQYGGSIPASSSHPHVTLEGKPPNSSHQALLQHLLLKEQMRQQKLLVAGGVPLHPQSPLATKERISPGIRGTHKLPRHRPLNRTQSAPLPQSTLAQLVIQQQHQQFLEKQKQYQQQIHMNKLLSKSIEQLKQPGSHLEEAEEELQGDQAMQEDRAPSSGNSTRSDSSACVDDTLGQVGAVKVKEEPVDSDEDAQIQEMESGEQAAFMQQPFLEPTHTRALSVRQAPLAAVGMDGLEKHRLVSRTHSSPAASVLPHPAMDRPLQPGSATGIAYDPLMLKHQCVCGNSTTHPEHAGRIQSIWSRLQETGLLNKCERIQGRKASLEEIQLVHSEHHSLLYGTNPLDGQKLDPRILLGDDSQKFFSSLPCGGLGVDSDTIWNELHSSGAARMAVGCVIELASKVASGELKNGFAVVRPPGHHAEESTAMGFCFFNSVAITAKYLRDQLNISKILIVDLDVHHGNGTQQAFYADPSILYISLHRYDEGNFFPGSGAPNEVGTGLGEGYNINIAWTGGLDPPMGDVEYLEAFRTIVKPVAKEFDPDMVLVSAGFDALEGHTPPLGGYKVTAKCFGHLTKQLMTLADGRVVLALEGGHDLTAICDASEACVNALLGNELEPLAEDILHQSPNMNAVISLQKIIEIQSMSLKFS

## Oc1cc2c(cc1O)[C@@H]1c3ccc(O)c(O)c3OC[C@]1(O)C2 [Hematoxylin]
Class IIb HDAC
  class IIb HDAC activity, effect in words: targeted class IIb HDACs for inhibition
Recombinant HDAC7
  % HDAC activity, Class IIa HDACs, 7: -
Recombinant HDAC6
  remaining activity at 50 µM: 81.8%

## COc1cc2c(cc1OC)-c1cc3ccc(OC)c(OC)c3c[n+]1CC2 [Palmatine]
Class I HDAC
  class I HDAC activity, effect in words: only inhibit class I HDAC activity
Recombinant HDAC1; [2]
  % HDAC activity, Class I HDACs, 1: 44.8%
Recombinant HDAC2
  % HDAC activity, Class I HDACs, 2: 17.5%
Recombinant HDAC3; [2]
  % HDAC activity, Class I HDACs, 3: 47.1%
Recombinant HDAC8; [2]
  % HDAC activity, Class I HDACs, 8: 40.9%
Recombinant HDAC7
  % HDAC activity, Class IIa HDACs, 7: -

## DPAH
Class IIa HDAC
  class IIa HDAC activity, effect in words: only inhibited class IIa HDAC activity

## CN1CCc2c(c3ccccc3n2Cc2ccc(C(=O)NO)cc2)C1 [TubA, Tubastatin A, reference compound]
Class IIb HDAC
  class IIb HDAC activity, effect in words: only inhibited class IIb HDAC activity

## O=c1c(O)c(-c2ccc(O)c(O)c2)oc2cc(O)cc(O)c12 [Quercetin dihydrate]
Recombinant HDAC1; 2 h, read-out: % HDAC activity, Class I HDACs, 1
  remaining activity at 50 µM: 72.7%
Recombinant HDAC3; 2 h, read-out: % HDAC activity, Class I HDACs, 3
  remaining activity at 50 µM: 63.6%
Recombinant HDAC8; 2 h, read-out: % HDAC activity, Class I HDACs, 8
  remaining activity at 50 µM: 64%
Recombinant HDAC4
  remaining activity at 50 µM: 89.8%
Recombinant HDAC5
  remaining activity at 50 µM: 78.2%
Recombinant HDAC7
  % HDAC activity, Class IIa HDACs, 7: -
Recombinant HDAC9
  remaining activity at 50 µM: 70.8%
Recombinant HDAC10
  remaining activity at 50 µM: 68%
[1]
  catalytic HDAC activity across class I, IIa and IIb substrates, effect in words: dose-dependent pan-HDAC inhibition
H9c2 cells
  acetylation of histone 3 on lysine 9/14 (Ac-H3 K9/14) via immunoblot: increased
